According to ChEMBL document CHEMBL4138271, “Crystal Structures and Human Leukemia Cell Apoptosis Inducible Activities of Parthenolide Analogues Isolated from Piptocoma rufescens” (J Nat Prod, 2018):
Activity calls are given as the source filed them. The calls are words filed in the database; no cut-off is given here.

Assays:
MOLM-13 [1] = assay: Synergistic antileukemic activity against human MOLM13 cells assessed as concentration required for <= 75% cell survival after 72 hrs in presence of midostaurin by CellTiter 96 AQueous One solution cell proliferation assay; format: functional
MOLM-13 [2] = assay: Induction of apoptosis in human MOLM13 cells assessed as caspase-3 activation at 10 uM after 72 hrs by immunoblotting analysis; format: functional, cell-based
Summary of the method: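 MOLM-13 cells treated 72 h with test compounds at 10 μM or PKC412 at 10 nM. Cells washed in ice-cold PBS, lysed at 10^8 cells/mL in NP-40 hypertonic buffer (pH 7.5) with protease/phosphatase inhibitors, then run on SDS-PAGE and PVDF. Blots probed 12 h with rabbit monoclonal cleaved caspase-3 (Asp175), β-actin as loading control. Representative of three independent experiments.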

EOL1 [3] = assay: Induction of apoptosis in human EOL-1 cells assessed as live cells at 12 uM after 24 hrs by Annexin-V FITC/7-AAD staining based flow cytometric method (reference value: 97.5%); format: functional
MOLM-13 [4] = assay: Induction of apoptosis in human MOLM13 cells assessed as early apoptotic cells at 6 uM after 24 hrs by Annexin-V FITC/7-AAD staining based flow cytometric method (reference value: 11.8%); format: functional
[5] = molecular target: Transcription factor p65 (Homo sapiens) (UniProt Q04206); assay: Inhibition of NFkappaB p65 in human MOLM13 cells at 10 uM after 72 hrs by immunoblotting method; format: cell-based
Sequence of Transcription factor p65 (Homo sapiens) (Q04206 whole entry): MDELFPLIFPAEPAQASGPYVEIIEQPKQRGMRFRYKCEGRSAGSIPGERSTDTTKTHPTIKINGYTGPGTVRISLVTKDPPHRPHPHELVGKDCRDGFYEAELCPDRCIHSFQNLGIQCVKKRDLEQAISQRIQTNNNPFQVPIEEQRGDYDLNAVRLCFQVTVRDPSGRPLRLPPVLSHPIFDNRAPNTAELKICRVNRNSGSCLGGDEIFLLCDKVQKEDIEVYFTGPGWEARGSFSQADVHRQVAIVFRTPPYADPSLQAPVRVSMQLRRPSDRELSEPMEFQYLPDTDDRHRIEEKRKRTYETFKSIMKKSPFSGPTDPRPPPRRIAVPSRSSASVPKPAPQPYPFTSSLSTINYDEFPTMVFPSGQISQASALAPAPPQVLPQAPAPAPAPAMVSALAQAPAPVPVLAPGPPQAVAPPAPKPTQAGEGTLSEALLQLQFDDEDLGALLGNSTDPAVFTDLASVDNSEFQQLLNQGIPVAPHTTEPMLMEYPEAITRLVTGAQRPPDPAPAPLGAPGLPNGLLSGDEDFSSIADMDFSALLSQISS
Summary of the method: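 MOLM-13 or EOL-1 cells treated 72 h at 10 μM. Cells washed in ice-cold PBS and lysed in hypertonic NP-40 buffer (10 mM HEPES pH 7.5, 0.5 M NaCl) with protease/phosphatase inhibitors. Protein measured by BCA; SDS-PAGE onto PVDF. Probed 12 h with rabbit monoclonal NF-κB-p65 antibody, goat β-actin as loading control, then chemiluminescence. Blots representative of three independent experiments.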

EOL1 [6] = assay: Induction of apoptosis in human EOL-1 cells assessed as early apoptotic cells at 3 uM after 24 hrs by Annexin-V FITC/7-AAD staining based flow cytometric method (reference value: 1.94%); format: functional
MOLM-13 [7] = assay: Induction of apoptosis in human MOLM13 cells assessed as live cells at 3 uM after 24 hrs by Annexin-V FITC/7-AAD staining based flow cytometric method (reference value: 86.8%); format: functional
EOL1 [8] = assay: Induction of apoptosis in human EOL-1 cells assessed as live cells at 6 uM after 24 hrs by Annexin-V FITC/7-AAD staining based flow cytometric method (reference value: 97.5%); format: functional
EOL1 [9] = assay: Induction of apoptosis in human EOL-1 cells assessed as necrotic cells at 6 uM after 24 hrs by Annexin-V FITC/7-AAD staining based flow cytometric method (reference value: 0.032%); format: functional
MOLM-13 [10] = assay: Induction of apoptosis in human MOLM13 cells assessed as necrotic cells at 12 uM after 24 hrs by Annexin-V FITC/7-AAD staining based flow cytometric method (reference value: 0%); format: functional
EOL1 [11] = assay: Synergistic antileukemic activity against human EOL-1 cells assessed as concentration required for <= 75% cell survival after 72 hrs in presence of midostaurin by CellTiter 96 AQueous One solution cell proliferation assay; format: functional
MOLM-13 [12] = assay: Induction of apoptosis in human MOLM13 cells assessed as late apoptotic cells at 12 uM after 24 hrs by Annexin-V FITC/7-AAD staining based flow cytometric method (reference value: 1.43%); format: functional
EOL1 [13] = assay: Induction of apoptosis in human EOL-1 cells assessed as necrotic cells at 12 uM after 24 hrs by Annexin-V FITC/7-AAD staining based flow cytometric method (reference value: 0.032%); format: functional
MOLM-13 [14] = assay: Induction of apoptosis in human MOLM13 cells assessed as live cells at 12 uM after 24 hrs by Annexin-V FITC/7-AAD staining based flow cytometric method (reference value: 86.8%); format: functional
MOLM-13 [15] = assay: Induction of apoptosis in human MOLM13 cells assessed as necrotic cells at 3 uM after 24 hrs by Annexin-V FITC/7-AAD staining based flow cytometric method (reference value: 0%); format: functional
EOL1 [16] = assay: Induction of apoptosis in human EOL-1 cells assessed as early apoptotic cells at 12 uM after 24 hrs by Annexin-V FITC/7-AAD staining based flow cytometric method (reference value: 1.94%); format: functional
MOLM-13 [17] = assay: Induction of apoptosis in human MOLM13 cells assessed as late apoptotic cells at 3 uM after 24 hrs by Annexin-V FITC/7-AAD staining based flow cytometric method (reference value: 1.43%); format: functional
HT-29 = assay: Cytotoxicity against human HT-29 cells after 72 hrs by MTS assay; format: functional, cell-based; settings: HT-29, 72 h
MOLM-13 [18] = assay: Induction of apoptosis in human MOLM13 cells assessed as late apoptotic cells at 6 uM after 24 hrs by Annexin-V FITC/7-AAD staining based flow cytometric method (reference value: 1.43%); format: functional
MOLM-13 [19] = assay: Induction of apoptosis in human MOLM13 cells assessed as early apoptotic cells at 3 uM after 24 hrs by Annexin-V FITC/7-AAD staining based flow cytometric method (reference value: 11.8%); format: functional
MOLM-13 [20] = assay: Induction of apoptosis in human MOLM13 cells assessed as live cells at 6 uM after 24 hrs by Annexin-V FITC/7-AAD staining based flow cytometric method (reference value: 86.8%); format: functional
EOL1 [21] = assay: Induction of apoptosis in human EOL-1 cells assessed as caspase-3 activation at 10 uM after 72 hrs by immunoblotting analysis; format: functional, cell-based
Summary of the method: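 EOL-1 cells (RPMI 1640, 10% FBS, 37 °C, 5% CO2) exposed 72 h; compounds at 10 μM, PKC412 at 10 nM. Harvested, PBS-washed, lysed in hypertonic NP-40 buffer with protease/phosphatase inhibitors; SDS-PAGE, PVDF transfer, rabbit monoclonal cleaved caspase-3 (Asp175) antibody 12 h, secondary 1 h, chemiluminescent detection; β-actin loading control. Representative blots of three independent experiments.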

EOL1 [22] = assay: Induction of apoptosis in human EOL-1 cells assessed as late apoptotic cells at 12 uM after 24 hrs by Annexin-V FITC/7-AAD staining based flow cytometric method (reference value: 0.535%); format: functional
MOLM-13 [23] = assay: Cytotoxicity against human MOLM13 cells after 72 hrs by MTS assay; format: functional, cell-based; settings: MOLM-13, 72 h
EOL1 [24] = assay: Induction of apoptosis in human EOL-1 cells assessed as late apoptotic cells at 6 uM after 24 hrs by Annexin-V FITC/7-AAD staining based flow cytometric method (reference value: 0.535%); format: functional
EOL1 [25] = assay: Cytotoxicity against human EOL-1 cells after 72 hrs by MTS assay; format: functional, cell-based; settings: EOL1, 72 h
EOL1 [26] = assay: Induction of apoptosis in human EOL-1 cells assessed as live cells at 3 uM after 24 hrs by Annexin-V FITC/7-AAD staining based flow cytometric method (reference value: 97.5%); format: functional
EOL1 [27] = assay: Induction of apoptosis in human EOL-1 cells assessed as late apoptotic cells at 3 uM after 24 hrs by Annexin-V FITC/7-AAD staining based flow cytometric method (reference value: 0.535%); format: functional
EOL1 [28] = assay: Induction of apoptosis in human EOL-1 cells assessed as early apoptotic cells at 6 uM after 24 hrs by Annexin-V FITC/7-AAD staining based flow cytometric method (reference value: 1.94%); format: functional
MOLM-13 [29] = assay: Induction of apoptosis in human MOLM13 cells assessed as early apoptotic cells at 12 uM after 24 hrs by Annexin-V FITC/7-AAD staining based flow cytometric method (reference value: 11.8%); format: functional
MOLM-13 [30] = assay: Induction of apoptosis in human MOLM13 cells assessed as necrotic cells at 6 uM after 24 hrs by Annexin-V FITC/7-AAD staining based flow cytometric method (reference value: 0%); format: functional
EOL1 [31] = assay: Induction of apoptosis in human EOL-1 cells assessed as necrotic cells at 3 uM after 24 hrs by Annexin-V FITC/7-AAD staining based flow cytometric method (reference value: 0.032%); format: functional

- inhibition [5]: Active
SMILES: C=C1C(=O)O[C@@H]2C[C@@H](C)CCC(=O)[C@](C)(OC(C)=O)C[C@H](OC(=O)/C(C)=C\C)[C@@H]12
- Activity (MOLM-13 [1]): 4.9 µM
- Activity (MOLM-13 [2]): Active
- Activity (EOL1 [3]): 93.4%
- Activity (MOLM-13 [4]): 4.87%
- Activity (EOL1 [6]): 1.64%
- Activity (MOLM-13 [7]): 94.7%
- Activity (EOL1 [8]): 97.7%
- Activity (EOL1 [9]): 0.096%
- Activity (MOLM-13 [10]): 16.9%
- Activity (EOL1 [11]): 2.5 µM
- Activity (MOLM-13 [12]): 39.7%
- Activity (EOL1 [13]): 0.497%
- Activity (MOLM-13 [14]): 36.6%
- Activity (MOLM-13 [15]): 0.056%
- Activity (EOL1 [16]): 1.4%
- Activity (MOLM-13 [17]): 0.817%
- IC50 (HT-29): 3 µM
- Activity (MOLM-13 [18]): 1.19%
- Activity (MOLM-13 [19]): 4.46%
- Activity (MOLM-13 [20]): 93.6%
- Activity (EOL1 [21]): Active
- Activity (EOL1 [22]): 4.7%
- IC50 (MOLM-13 [23]): 10 µM
- Activity (EOL1 [24]): 0.545%
- IC50 (EOL1 [25]): 8 µM
- Activity (EOL1 [26]): 97.9%
- Activity (EOL1 [27]): 0.417%
- Activity (EOL1 [28]): 1.66%
- Activity (MOLM-13 [29]): 6.8%
- Activity (MOLM-13 [30]): 0.314%
- Activity (EOL1 [31]): 0.043%
